Data published in ChEMBL document CHEMBL1131114 (J Med Chem, 1998).

Assays:
[1] = target: Norepinephrine transporter (Rattus norvegicus, UniProt Q9WTR4); experiment: Inhibition of [3H]nisoxetine (0.5 nM) binding to Noradrenaline transporter
Method in brief: (§1)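 IC50 is taken as inhibition of specific binding. Values are mean ± standard error of three or four experiments, with triplicate determinations at each concentration.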

[2] = target: Sodium-dependent serotonin transporter (Rattus norvegicus, UniProt P31652); experiment: Inhibition of [3H]paroxetine (0.2 nM) binding to 5-HT transporter; method in brief: as §1
[3] = target: Sodium-dependent dopamine transporter (Rattus norvegicus, UniProt P23977); experiment: Displacement of [3H]WIN-35428(0.5 nM) from Dopamine transporter; method in brief: as §1
Sequence of Sodium-dependent dopamine transporter (P23977 whole entry): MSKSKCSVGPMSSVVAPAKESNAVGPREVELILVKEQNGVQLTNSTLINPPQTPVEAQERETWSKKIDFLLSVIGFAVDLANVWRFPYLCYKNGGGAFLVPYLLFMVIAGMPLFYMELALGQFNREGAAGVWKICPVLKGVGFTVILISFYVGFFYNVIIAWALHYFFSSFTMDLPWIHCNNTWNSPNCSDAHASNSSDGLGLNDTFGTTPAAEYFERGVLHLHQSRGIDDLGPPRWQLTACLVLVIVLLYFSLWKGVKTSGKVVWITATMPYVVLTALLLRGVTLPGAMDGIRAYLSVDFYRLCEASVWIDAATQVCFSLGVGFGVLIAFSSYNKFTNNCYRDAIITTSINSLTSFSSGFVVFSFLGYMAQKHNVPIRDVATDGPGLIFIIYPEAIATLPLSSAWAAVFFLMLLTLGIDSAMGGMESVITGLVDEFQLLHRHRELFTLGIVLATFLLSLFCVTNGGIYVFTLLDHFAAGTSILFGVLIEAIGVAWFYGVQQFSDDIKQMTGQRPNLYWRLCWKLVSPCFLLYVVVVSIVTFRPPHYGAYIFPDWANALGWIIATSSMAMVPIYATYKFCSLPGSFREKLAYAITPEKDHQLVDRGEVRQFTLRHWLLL

Sequence of Norepinephrine transporter (Q9WTR4 whole entry): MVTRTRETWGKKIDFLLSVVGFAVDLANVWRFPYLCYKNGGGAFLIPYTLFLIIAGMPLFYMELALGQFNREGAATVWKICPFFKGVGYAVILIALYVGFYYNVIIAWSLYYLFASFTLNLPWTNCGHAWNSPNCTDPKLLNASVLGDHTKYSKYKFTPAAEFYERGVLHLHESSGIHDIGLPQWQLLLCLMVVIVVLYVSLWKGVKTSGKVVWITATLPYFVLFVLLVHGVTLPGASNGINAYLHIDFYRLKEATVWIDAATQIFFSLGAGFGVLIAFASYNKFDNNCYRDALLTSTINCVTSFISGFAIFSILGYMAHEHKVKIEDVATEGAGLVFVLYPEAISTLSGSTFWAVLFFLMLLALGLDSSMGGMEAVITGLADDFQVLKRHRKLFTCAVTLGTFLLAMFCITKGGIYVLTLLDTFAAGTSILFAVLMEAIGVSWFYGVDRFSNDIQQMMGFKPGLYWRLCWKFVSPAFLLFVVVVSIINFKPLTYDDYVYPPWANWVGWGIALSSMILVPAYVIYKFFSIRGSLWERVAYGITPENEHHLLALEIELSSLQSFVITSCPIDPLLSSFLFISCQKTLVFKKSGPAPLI
Sequence of Sodium-dependent serotonin transporter (P31652 whole entry): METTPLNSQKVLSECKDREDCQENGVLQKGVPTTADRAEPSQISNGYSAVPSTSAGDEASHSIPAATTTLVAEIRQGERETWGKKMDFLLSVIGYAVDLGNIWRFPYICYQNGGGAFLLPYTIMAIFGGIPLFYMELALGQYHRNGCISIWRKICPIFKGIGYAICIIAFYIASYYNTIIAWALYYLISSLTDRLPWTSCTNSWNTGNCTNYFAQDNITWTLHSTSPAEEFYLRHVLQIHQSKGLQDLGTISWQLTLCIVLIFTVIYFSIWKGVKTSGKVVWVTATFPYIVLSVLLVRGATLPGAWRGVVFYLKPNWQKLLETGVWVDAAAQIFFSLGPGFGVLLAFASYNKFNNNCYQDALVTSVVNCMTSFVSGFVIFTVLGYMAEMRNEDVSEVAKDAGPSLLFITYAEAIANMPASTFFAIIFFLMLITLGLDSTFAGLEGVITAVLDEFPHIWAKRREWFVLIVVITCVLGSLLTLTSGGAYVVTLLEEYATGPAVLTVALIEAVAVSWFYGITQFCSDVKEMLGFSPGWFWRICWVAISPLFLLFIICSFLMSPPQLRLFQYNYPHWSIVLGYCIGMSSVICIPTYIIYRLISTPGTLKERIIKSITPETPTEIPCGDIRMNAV

Compound | IC50 [1] [nM] | IC50 [2] [nM] | IC50 [3] [nM]
Fc1ccc([C@@H]2CC3CCC(N3)[C@@H]2COc2ccc3c(c2)OCO3)cc1 (stereo partly specified) | 1690 | 55.8 | 27.6
Fc1ccc([C@H]2CC3CCC(N3)[C@@H]2COc2ccc3c(c2)OCO3)cc1 (stereo partly specified) | 2500 | 90 | 142
CN1C2CC[C@@H]1C[C@H](c1ccc(F)cc1)[C@H]2COc1ccc2c(c1)OCO2 | 26600 | 52.9 | 172
CN1C2CC[C@@H]1[C@H](COc1ccc3c(c1)OCO3)[C@H](c1ccc(F)cc1)C2 | 2920 | 447 | 1500
CN1C2CC[C@@H]1[C@@H](COc1ccc3c(c1)OCO3)[C@H](c1ccc(F)cc1)C2 | 27600 | 88.1 | 1050
CN1C2CC[C@@H]1C[C@H](c1ccc(F)cc1)[C@@H]2COc1ccc2c(c1)OCO2 | 5300 | 294 | 308
CN1C2CC[C@@H]1C[C@@H](c1ccc(F)cc1)[C@@H]2COc1ccc2c(c1)OCO2 | 123 | 422 | 3.01
CN1C2CC[C@@H]1[C@@H](COc1ccc3c(c1)OCO3)[C@@H](c1ccc(F)cc1)C2 | 12400 | 178 | 298
Fc1ccc([C@H]2CC3CCC(N3)[C@H]2COc2ccc3c(c2)OCO3)cc1 (stereo in doubt; 4a) | 37400 | 480 | 835
Fc1ccc([C@@H]2CC3CCC(N3)[C@H]2COc2ccc3c(c2)OCO3)cc1 (stereo in doubt; 4c) | 14.4 | 5.62 | 3.86
Fc1ccc([C@@H]2CC3CCC(N3)[C@H]2COc2ccc3c(c2)OCO3)cc1 (stereo in doubt; 4d) | 17300 | 424 | 1210
Fc1ccc([C@H]2CC3CCC(N3)[C@H]2COc2ccc3c(c2)OCO3)cc1 (stereo in doubt; 4f) | 1990 | 19 | 403
